Assay results taken from ChEMBL document CHEMBL4028906, “Allosteric Inhibitors of SHP2 with Therapeutic Potential for Cancer Treatment” (J Med Chem, 2017).
Calls of active or inactive are those of the source. The rule behind the calls is not given here.

Legend:
[1] = Allosteric inhibition of SHP2 E76A mutant (unknown origin) expressed in Escherichia coli BL21(DE3) using DIFMUP as substrate preincubated for 20 mins followed by substrate addition measured after 20 mins by phosphatase assay; set-up: species or system Homo sapiens
In short: (§1)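 His-tagged SHP2 constructs expressed in E. coli BL21(DE3) (0.5 mM IPTG, 5 h, 30 °C) and Ni-column purified. 1.5 nM enzyme preincubated 20 min at room temperature with compound in 0.1 M sodium acetate pH 5.0. DIFMUP then added, 20 min further, fluorescence at 358/455 nm. Eight 3-fold dilutions, duplicate wells, IC50 from at least three independent experiments.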

[2] = target: T1, Tyrosine-protein phosphatase non-receptor type 11 (Homo sapiens) (UniProt Q06124); test: Allosteric inhibition of SHP2 in human NCI-H661 cells assessed as downregulation of phosphorylated AKT levels at 20 uM after 2 hrs by Western blot analysis; assay type: cell-based
T1 sequence (whole entry): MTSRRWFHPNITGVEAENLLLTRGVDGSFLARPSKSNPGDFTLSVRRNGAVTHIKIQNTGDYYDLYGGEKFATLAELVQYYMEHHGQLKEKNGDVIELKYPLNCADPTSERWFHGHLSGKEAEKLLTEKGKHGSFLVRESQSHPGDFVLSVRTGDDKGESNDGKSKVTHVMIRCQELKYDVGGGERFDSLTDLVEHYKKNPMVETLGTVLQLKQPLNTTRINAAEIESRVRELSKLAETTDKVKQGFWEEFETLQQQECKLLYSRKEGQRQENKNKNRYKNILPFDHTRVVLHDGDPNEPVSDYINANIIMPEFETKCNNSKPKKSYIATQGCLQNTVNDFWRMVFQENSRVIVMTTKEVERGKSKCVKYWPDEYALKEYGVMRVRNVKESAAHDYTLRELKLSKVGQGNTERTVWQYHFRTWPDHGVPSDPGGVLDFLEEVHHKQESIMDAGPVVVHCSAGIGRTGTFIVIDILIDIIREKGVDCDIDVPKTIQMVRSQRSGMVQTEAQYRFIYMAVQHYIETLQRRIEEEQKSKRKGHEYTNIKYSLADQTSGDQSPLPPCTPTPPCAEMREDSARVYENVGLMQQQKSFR
In short: (§2)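 NCI-H661 cells in 6-well plates exposed to inhibitor 2 h at 37 °C. RIPA lysates separated by SDS-PAGE, transferred to PVDF, milk-blocked, probed overnight at 4 °C for pERK1/2, ERK1/2, pAKT and AKT. Repeated at least three times.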

[3] = target: T1, Tyrosine-protein phosphatase non-receptor type 11 (Homo sapiens); test: Allosteric inhibition of SHP2 in human SF268 cells stably expressing Yap-Luc reporter assessed as reduction in YAP transcriptional activity at 3 to 12 uM after 12 hrs by Yap-luciferase reporter gene assay; assay type: cell-based
In short: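 SF268 cells stably carrying a Yap-Luc reporter, in RPMI-1640 on 96-well plates, given inhibitor at 3, 6 and 12 μM on day 1. After 12 h, lysates read for Renilla luciferase, normalized to CellTiter-Glo signal; mean±s.d., n=3.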

[4] = target: T1, Tyrosine-protein phosphatase non-receptor type 11 (Homo sapiens); test: Allosteric inhibition of SHP2 in human NCI-H661 cells assessed as downregulation of phosphorylated ERK1/2 levels at 20 uM after 2 hrs by Western blot analysis; assay type: cell-based; in short: as §2
[5] = target: Tyrosine-protein phosphatase non-receptor type 11 (Homo sapiens, UniProt Q06124); test: Allosteric inhibition of SHP2 PTP domain (unknown origin) expressed in Escherichia coli BL21(DE3) using DIFMUP as substrate preincubated for 20 mins followed by substrate addition measured after 20 mins by phosphatase assay; in short: as §1

Row | Compound | IC50 [1] | other results
1 | COc1ccc2cc(-c3csc(N4CCC(C)(N)CC4)n3)ccc2c1 | 2.46 µM | 
2 | CC1(C)CC(Nc2nc(-c3ccc4ccccc4c3)cs2)CC(C)(C)N1 | 2.55 µM | 
3 | CC1(N)CCN(c2nc(-c3cccc4c3oc3ccccc34)cs2)CC1 | 46.5 µM | 
4 | CC1(N)CCN(c2nc(-c3ccc(-c4ccc(O)cc4)cc3)cs2)CC1 | 20.3 µM | 
5 | CC1CN(c2nc(-c3ccc4ccccc4c3)cs2)CC(C)N1 (stereo unspecified) | 12.3 µM | 
6 | c1ccc2cc(-c3csc(NCC4CCCNC4)n3)ccc2c1 (stereo unspecified) | 1.49 µM | 
7 | CN1CCC(Nc2nc(-c3ccc4ccccc4c3)cs2)CC1 | 2.81 µM | 
8 | CC1(N)CCN(c2nc(-c3cc4ccccc4s3)cs2)CC1 | > 100 µM | inhibition [2]: inactive; inhibition [3]: inactive; inhibition [4]: inactive
9 | COC(=O)c1ccc2cc(-c3csc(N4CCC(C)(N)CC4)n3)ccc2c1 | 1.08 µM | 
10 | CC1(N)CCN(c2nc(-c3ccc4cc(F)ccc4c3)cs2)CC1 | 1.27 µM | 
11 | CC1(C)CC(Nc2nc(-c3cccc(-c4ccccc4)c3)cs2)CC(C)(C)N1 | 3.27 µM | 
12 | CC1(N)CCN(c2nc(-c3ccc4cc(C(=O)O)ccc4c3)cs2)CC1 | 51.7 µM | 
13 | CC1(N)CCN(c2nc(-c3ccc4ccccc4c3)cs2)CC1 | 1.48 µM | 
14 | CC1(C)CC(Nc2nc(-c3ccc(-c4ccccc4)cc3)cs2)CC(C)(C)N1 | 5.32 µM | 
15 | CC1(N)CCN(c2nc(-c3ccc(-c4ccc(F)cc4)cc3)cs2)CC1 | 14.2 µM | 
16 | COC(=O)c1ccc(-c2cccc(-c3csc(N4CCC(C)(N)CC4)n3)c2)cc1 | 3.28 µM | 
17 | CC1(N)CCN(c2nc(-c3cnc4ccccc4c3)cs2)CC1 | 52.3 µM | 
18 | CC1(C)CC(Nc2nc(-c3ccccc3)cs2)CC(C)(C)N1 | 19.1 µM | IC50 [5]: > 100 µM
19 | CC1(N)CCN(c2nc(-c3cccc(-c4ccc(C#N)cc4)c3)cs2)CC1 | 1.76 µM | 
20 | CC1(N)CCN(c2nc(-c3ccc4cc(C#N)ccc4c3)cs2)CC1 | 1.37 µM | 
21 | CC1(N)CCN(c2nc(-c3cccc(-c4ccccc4)c3)cs2)CC1 | 3.62 µM | 
22 | NCC1CCCN(c2nc(-c3ccc4ccccc4c3)cs2)C1 (stereo unspecified) | 52.8 µM | 
23 | c1ccc2cc(-c3csc(NC4CCNCC4)n3)ccc2c1 | 0.73 µM | 
24 | CC1(N)CCN(c2cnc(-c3cccc(Cl)c3Cl)c(N)n2)CC1 | 0.12 µM | 
25 | CC1(N)CCN(c2nc(-c3ccc4cc(CO)ccc4c3)cs2)CC1 | > 100 µM | 
26 | CC1(N)CCN(c2nc(-c3ccc4cc(Cl)ccc4c3)cs2)CC1 | 2.68 µM | 
27 | c1ccc2cc(-c3csc(NC4CCNC4)n3)ccc2c1 (stereo unspecified) | 1.65 µM | 
